Calls of active or inactive are those of the source. No cut-off for these calls is given here.
Key:
[1] = tested on: RAW264.7; assay: Antiinflammatory activity in mouse RAW264.7 cells assessed as inhibition of LPS-stimulated nitric oxide production at 3 ug/ml after 24 hrs by Colorimetry based Griess assay; format: functional; details: RAW264.7, 24 h
How it was run: (§1)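 RAW 264.7 murine macrophages were pretreated with the nucleosides for 1 h at 0.1, 0.3, 1.0, 3.0, 10 and 30 μg/mL, with n = 6 wells per concentration. LPS (3 μg/mL) was then added and cells incubated 24 h. Nitrite was measured with Griess stain and expressed as percent reduction versus the LPS control. Significance was tested by ANOVA with Dunnett's test.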

[2] = tested on: RAW264.7; assay: Cytotoxicity against mouse RAW264.7 cells assessed as cell viability after 48 hrs by MTT assay; format: cell-based; details: raw264.7, 48 h
[3] = tested on: RAW264.7; assay: Antiinflammatory activity in mouse RAW264.7 cells assessed as inhibition of LPS-stimulated nitric oxide production up to 30 ug/ml after 24 hrs by Colorimetry based Griess assay; format: functional, cell-based; how it was run: as §1

COc1nc(N)c2ncn([C@@H]3O[C@H](CO)[C@@H](O)[C@H]3O)c2n1 [BVT.115959]
inhibition at 3 µg/mL [1]: 60%
Activity [2]: Non-toxic

Nc1nc2c(nc(O)n2[C@H]2C[C@H](O)[C@@H](CO)O2)c(=O)[nH]1
Activity [2]: Non-toxic

Nc1nc(O)c2ncn([C@H]3C[C@H](O)[C@@H](CO)O3)c2n1
inhibition [3]: Active

COc1nc(N)c2nc[nH]c2n1
inhibition [3]: Active

Nc1nc2c(ncn2[C@H]2C[C@H](O)[C@@H](CO)O2)c(=O)[nH]1 [DEOXYGUANOSINE]
Activity [2]: Non-toxic

Cc1cn([C@@H]2O[C@H](CO)[C@@H](O)[C@@H]2O)c(=O)[nH]c1=O
inhibition [3]: Active
Activity [2]: Non-toxic

COc1nc(N)c2ncn([C@H]3C[C@H](O)[C@@H](CO)O3)c2n1
inhibition [3]: Active
Activity [2]: Non-toxic

COc1nc(N)c2[nH]cnc2n1
Activity [2]: Non-toxic

Nc1nc2c([nH]c(=O)n2[C@H]2C[C@H](O)[C@@H](CO)O2)c(=O)[nH]1
inhibition [3]: Active
